Assay results taken from ChEMBL document CHEMBL4330172, “Astratides: Insulin-Modulating, Insecticidal, and Antifungal Cysteine-Rich Peptides from Astragalus membranaceus” (J Nat Prod, 2019).
Calls of active or inactive are those of the source. No cut-off for these calls is given here. Where a SMILES comes first, the peptide text is derived from it.

Key:
[1] = (§1) Cytotoxicity against Spodoptera frugiperda Sf9 cells assessed as mortality after 24 hrs by MTT assay; assay type: functional; conditions: Sf9, 24 h, read-out: LD50 (the source's name)
In short: (§2)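 Sf9 cells seeded at 1 × 10^5 cells/mL for 24 h, then exposed 24 h to peptide at 0.01–200 μM (10 levels). 0.1% DMSO served as negative control, 10% Triton X-100 as positive control. Viability by MTT (0.5 mg/mL, 4 h at 26 °C), DMSO solubilisation, absorbance 550 nm. LD50 taken from the dose–mortality curve.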

Sf9 [2] = assay: as §1; assay type: functional; in short: as §2
CHO-K1 = assay: Cytotoxicity against CHOK1 cells up to 200 uM after 24 hrs by MTT assay; assay type: cell-based, Cricetulus griseus; conditions: chinese hamster, cho-k1, 24 h
In short: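 CHO-K1 cells grown at 37 °C, 5% CO2 in DMEM with 10% FBS, exposed 24 h to peptide at 0.01–200 μM. Negative control 0.1% DMSO, positive control 10% Triton X-100. Viability read by MTT (0.5 mg/mL, 4 h), then DMSO solubilisation 1 h, absorbance at 550 nm.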

Sf9 [3] = assay: Cytotoxicity against Spodoptera frugiperda Sf9 cells assessed as induction of membrane integrity loss at 5 uM after 15 hrs by PKH26-labeling based phase contrast microscopic analysis; assay type: functional, cell-based
In short: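 Sf9 cells grown at 26 °C in Sf-900 III SFM with 2% FBS. Incubated with 5 μM peptide at 26 °C for 15 h. Live-cell bright-field imaging at 0, 1, 4, 8 and 15 h to follow cell shape and membrane integrity.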

Beta-TC6 [4] = assay: Decrease in insulin secretion in mouse BetaTC6 cells up to 1 uM after 24 hrs by ELISA; assay type: functional, cell-based
In short: (§3)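 Beta-TC-6 cells grown in high-glucose DMEM with 15% FBS at 37 °C, 5% CO2. Seeded 24 h, then treated 24 h with peptide (0.01, 0.1, 1, 10, 100 μM). Positive control 10 μM GW9508, negative control 0.1% DMSO. Secreted insulin measured by mouse insulin ELISA, reported in μIU/mL.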

Beta-TC6 [5] = assay: Decrease in insulin secretion in mouse BetaTC6 cells at 1 to 100 uM after 24 hrs by ELISA; assay type: functional, cell-based; in short: as §3
Beta-TC6 [6] = assay: Decrease in insulin secretion in mouse BetaTC6 cells assessed as insulin level at 1 to 100 uM after 24 hrs by ELISA (reference value: 1225.2 uIU/ml); assay type: functional
In short: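 Beta-TC-6 cells grown in high-glucose DMEM with 15% FBS. Seeded at 5000 cells/mL for 24 h, then treated 24 h with peptide at 0.01, 0.1, 1, 10 or 100 μM. Controls were 10 μM GW9508 (positive) and 0.1% DMSO (negative). Secreted insulin measured by mouse insulin ELISA.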

[7] = Stability in water at 200 uM at 100 degC for 2 hrs by RP-HPLC analysis; assay type: physicochemical; conditions: read-out: Stability
In short: (§4)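 Peptide at 200 μM held in a 100 °C water bath or in HCl (pH 2) for 2 h. Sampled at 0, 30, 60, 90 and 120 min, quenched on ice (heat) or with NaOH (acid). Remaining peptide measured by RP-HPLC, in triplicate.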

[8] = Stability in pH 2 HCl at 200 uM for 2 hrs by RP-HPLC analysis; assay type: physicochemical; conditions: read-out: Stability; in short: as §4
pepsin = assay: Stability in pH 2 HCl assessed as pepsin (unknown origin)-mediated compound hydrolysis by measuring parent compound remaining at 200 uM up to 6 hrs by RP-HPLC analysis; assay type: ADME; conditions: human, pepsin in pH 2 HCl, read-out: Stability
In short: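 Peptide at 200 μM incubated at 37 °C for 6 h with 4 mg/mL pepsin in HCl (pH 2), or with 20 U/mL aminopeptidase I in 20 mM tricine/0.05% BSA (pH 8.0). Sampled at 0, 2, 4 and 6 h, quenched with NaOH or HCl. Remaining peptide measured by RP-HPLC, in triplicate.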

[9] = Stability in human serum after 36 hrs by RP-HPLC analysis; assay type: ADME, cell-free; conditions: read-out: Stability
In short: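 Peptide (0.2 mg) incubated with 25% human male AB serum in phenol red-free DMEM at 37 °C. Aliquots taken at 0, 12, 24 and 48 h, quenched with 95% EtOH, held 15 min at 4 °C and centrifuged. Intact peptide quantified by RP-HPLC, in triplicate.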

aminopeptidase = aminopeptidase (Homo sapiens, UniProt O43895+P15144+P28838+P50579+P53582+P55786+Q07075+Q6P179+Q6Q4G3+Q6UB28+Q8N6M6+Q8NDH3+Q9H4A4+Q9HAU8+Q9NQH7+Q9NQW7+Q9NZ08+Q9UIQ6+Q9ULA0); assay: Stability in pH 8.0 20 mM tricine with 0.05% BSA assessed as aminopeptidase (unknown origin)-mediated compound hydrolysis by measuring parent compound remaining at 200 uM up to 6 hrs by RP-HPLC analysis; conditions: aminopeptidase in pH 8.0 20 mM tricine with 0.05% BSA
Sf9 [10] = assay: Cytotoxicity against Spodoptera frugiperda Sf9 cells assessed as induction of membrane integrity loss at 10 uM after 24 hrs using Alex488-labeled test compound by PKH26/Hoechst staining based confocal microscopic analysis

For `CC[C@H](C)[C@H](NC(=O)[C@H](CS)NC(=O)[C@H](Cc1ccccc1)NC(=O)CNC(=O)[C@@H](NC(=O)[C@@H](NC(=O)[C@H](CC(C)C)NC(=O)CNC(=O)[C@@H](NC(=O)[C@@H]1CCCN1C(=O)[C@@H](NC(=O)[C@H](CS)NC(=O)[C@H](CCCNC(=N)N)NC(=O)[C@H](CS)NC(=O)[C@H](CC(=O)O)NC(=O)[C@H](CCCNC(=N)N)NC(=O)[C@H](CO)NC(=O)CNC(=O)[C@H](CS)NC(=O)[C@@H]1CCCN1C(=O)[C@@H]1CCCN1C(=O)[C@@H](NC(=O)[C@H](CCC(=O)O)NC(=O)[C@H](Cc1ccccc1)NC(=O)[C@@H]1CCCN1C(=O)[C@H](CO)NC(=O)[C@H](CS)NC(=O)[C@H](C)NC(=O)CNC(=O)[C@H](CO)NC(=O)[C@H](CS)NC(=O)[C@H](CC(=O)O)NC(=O)[C@@H](N)C(C)C)C(C)C)[C@@H](C)CC)[C@@H](C)CC)C(C)C)C(C)C)C(=O)N[C@@H](Cc1ccc(O)cc1)C(=O)N1CCC[C@H]1C(=O)N[C@H](C(=O)NCC(=O)O)[C@@H](C)O` (H-VDCSGACSPFEVPPCGSRDCRCIPIGLVVGFCIYPTG-OH), the LC50 [1] was 5.9 µM, the Activity (Sf9 [2]) was “Dose-dependent effect” and the Activity (CHO-K1) was “Non-Toxic”. The Activity (Sf9 [3]) was “Active”, the Activity (Beta-TC6 [4]) was “inactive” and the Activity (Beta-TC6 [5]) was “Dose-dependent effect”. For the same compound, the Activity (Beta-TC6 [6]) was 811.14 uIU/ml, the remaining at 2 h, 200 µM [7] was 82% and the remaining at 2 h, 200 µM [8] was 92%. The remaining at 6 h, 200 µM (pepsin) was > 88%, the remaining at 36 h [9] was > 90% and the remaining at 6 h, 200 µM (aminopeptidase) was > 88%. For the same compound, the Activity (Sf9 [10]) was “Active”.
